{"data": "Published values gathered from unrelated publications", "observed": "cell growth or viability", "note": "Protocols differ between the studies behind these lines."}
{"SMILES": "Nc1ccccc1/N=c1\\cc(-c2ccc3c(c2)OCO3)oc2ccccc12", "cell line": "HCT-116", "technique": "CCK-8", "tested at": "1 µM", "measurement": "inhibition", "value": "1.69%"}
{"SMILES": "CCCCCCCCCCCCCCCCCCOc1ccccc1CC(=O)OCC[N+](C)(C)C", "cell line": "EKVX", "technique": "SRB", "tested at": "10 µM", "measurement": "inhibition", "value": "53.1%"}
{"SMILES": "O=C(Nc1cc(C(F)(F)F)cc(C(F)(F)F)c1)Nc1nc2cc(-c3ccc4ncn(Cc5ccccc5)c(=O)c4c3)ccc2s1", "cell line": "PC-9", "technique": "MTT", "time": "72 h", "measurement": "IC50", "value": "> 20 µM"}
{"SMILES": "C[C@H](Nc1ccc2c(c1)OCCn1cc(N3C(=O)OC[C@H]3C(F)F)nc1-2)C(N)=O", "cell line": "SK-OV-3", "technique": "ATP luminescence", "time": "5 days", "measurement": "EC50", "value": "0.0574 µM"}
{"SMILES": "CCCCCCCCCCCCCCCCCCOc1cccc(CC(=O)OCCC[N+](C)(C)C)c1", "cell line": "EKVX", "technique": "SRB", "tested at": "10 µM", "measurement": "inhibition", "value": "4.64%"}
{"SMILES": "O=C(Nc1ccc(Cl)cc1)Nc1cccc(-c2cn(Cc3ccc(Cl)cc3)nn2)c1", "cell line": "PC-9", "technique": "CCK-8", "tested at": "50 µM", "time": "72 h", "measurement": "viability", "value": "110%"}
{"SMILES": "CCC(=O)Nc1nc2cc(-c3ccc4ncn(Cc5ccccc5)c(=O)c4c3)ccc2s1", "cell line": "PC-9", "technique": "MTT", "time": "72 h", "measurement": "IC50", "value": "> 20 µM"}
{"SMILES": "O=C(Nc1ccc(Cl)cc1)Nc1ccc(-c2cn(Cc3ccc(Cl)cc3)nn2)cc1", "cell line": "PC-9", "technique": "CCK-8", "tested at": "20 µM", "time": "72 h", "measurement": "viability", "value": "86%"}
{"SMILES": "CCCS(=O)(=O)Oc1cc(C=NNC(=O)c2nc3ccccc3s2)ccc1OC", "cell line": "HCT-116", "technique": "MTT", "tested at": "100 µM", "time": "48 h", "measurement": "cell death", "value": "42.7%"}
{"SMILES": "NC(=O)C1CCCN1C(=O)Nc1ccccc1/N=c1\\cc(-c2ccc3c(c2)OCCO3)oc2cc(F)ccc12 (stereo not drawn)", "cell line": "HCT-116", "technique": "CCK-8", "tested at": "1 µM", "measurement": "inhibition", "value": "13.6%"}
{"SMILES": "O=C(Nc1cccc(F)c1)Nc1nc2cc(-c3ccc4ncn(CCN5CCOCC5)c(=O)c4c3)ccc2s1", "cell line": "PC-9", "technique": "MTT", "time": "72 h", "measurement": "IC50", "value": "> 20 µM"}
{"SMILES": "NCCC(=O)Nc1ccccc1/N=c1\\cc(-c2ccc3nc(N)oc3c2)oc2ccc(O)cc12", "cell line": "HCT-116", "technique": "CCK-8", "tested at": "1 µM", "measurement": "inhibition", "value": "15%"}
{"SMILES": "CCCCCCCCCCCCCCCCCCOc1ccccc1CC(=O)OCCC[N+](C)(C)C", "cell line": "EKVX", "technique": "SRB", "tested at": "10 µM", "measurement": "inhibition", "value": "21%"}
{"SMILES": "COc1ccc(NC(=O)Nc2cccc(-c3cn(Cc4cccc(Cl)c4)nn3)c2)cc1", "cell line": "PC-9", "technique": "CCK-8", "tested at": "50 µM", "time": "72 h", "measurement": "viability", "value": "136%"}
{"SMILES": "Cc1nc(NC(=O)N2CCC[C@H]2C(N)=O)sc1-c1ccnc(C(C)(C)C(F)(F)F)c1", "cell line": "KYSE-510", "technique": "ATP luminescence", "time": "5 days", "measurement": "EC50", "value": "1.5 µM"}
{"SMILES": "COc1ccc(NC(=O)Nc2cccc(-c3cn(Cc4ccc(Cl)cc4)nn3)c2)cc1", "cell line": "PC-9", "technique": "CCK-8", "tested at": "20 µM", "time": "72 h", "measurement": "viability", "value": "147%"}
{"SMILES": "O=C(NCc1cn(Cc2ccc(Br)cc2)nn1)Nc1ccc(Cl)cc1", "cell line": "PC-9", "technique": "CCK-8", "tested at": "20 µM", "time": "72 h", "measurement": "viability", "value": "111%"}
{"SMILES": "COc1ccc(NC(=O)Nc2cccc(-c3cn(Cc4ccccc4C)nn3)c2)cc1", "cell line": "PC-9", "technique": "CCK-8", "tested at": "50 µM", "time": "72 h", "measurement": "viability", "value": "98.2%"}
{"SMILES": "NCCC(=O)Nc1ccccc1/N=c1\\cc(-c2ccc3c(c2)OCCO3)oc2cc(F)ccc12", "cell line": "HCT-116", "technique": "CCK-8", "tested at": "1 µM", "measurement": "inhibition", "value": "11.5%"}
{"SMILES": "O=C(Nc1ccc(Cl)cc1)Nc1cccc(-c2cn(Cc3cccc(Cl)c3)nn2)c1", "cell line": "PC-9", "technique": "CCK-8", "tested at": "50 µM", "time": "72 h", "measurement": "viability", "value": "118%"}
{"SMILES": "O=C(NCc1ccccc1)Nc1nc2cc(-c3ccc4ncn(Cc5ccccc5)c(=O)c4c3)ccc2s1", "cell line": "PC-9", "technique": "MTT", "time": "72 h", "measurement": "IC50", "value": "> 20 µM"}
{"SMILES": "CNCCC(=O)Nc1ccccc1/N=c1\\cc(-c2ccc3nc(N)oc3c2)oc2ccccc12", "cell line": "HCT-116", "technique": "CCK-8", "tested at": "1 µM", "measurement": "inhibition", "value": "76.8%"}
{"SMILES": "COc1ccc(NC(=O)Nc2cccc(-c3cn(Cc4ccc(Br)cc4)nn3)c2)cc1", "cell line": "PC-9", "technique": "CCK-8", "tested at": "20 µM", "time": "72 h", "measurement": "viability", "value": "141%"}
{"SMILES": "NCC(=O)Nc1ccccc1/N=c1\\cc(-c2ccc3c(c2)OCCO3)oc2ccccc12", "cell line": "HCT-116", "technique": "CCK-8", "tested at": "1 µM", "measurement": "inhibition", "value": "16.4%"}
{"SMILES": "CCCCCCCCCCCCCCCCCCOc1cccc(CC(=O)OCC[N+](CC)(CC)CC)c1", "cell line": "EKVX", "technique": "SRB", "tested at": "10 µM", "measurement": "inhibition", "value": "22.3%"}
{"SMILES": "O=C(Nc1cccc(-c2cn(Cc3ccc(Cl)cc3)nn2)c1)Nc1ccccc1Br", "cell line": "PC-9", "technique": "CCK-8", "tested at": "20 µM", "time": "72 h", "measurement": "viability", "value": "130%"}
{"SMILES": "O=C(Nc1ccc(Cl)cc1)Nc1cccc(-c2cn(Cc3cccc(Br)c3)nn2)c1", "cell line": "PC-9", "technique": "CCK-8", "tested at": "20 µM", "time": "72 h", "measurement": "viability", "value": "101%"}
{"SMILES": "O=C(NCc1cn(Cc2cccc(Cl)c2)nn1)Nc1ccc(Cl)cc1", "cell line": "PC-9", "technique": "CCK-8", "tested at": "50 µM", "time": "72 h", "measurement": "viability", "value": "90%"}
{"SMILES": "COc1ccc(NC(=O)Nc2cccc(-c3cn(Cc4ccc(C)cc4)nn3)c2)cc1", "cell line": "PC-9", "technique": "CCK-8", "tested at": "20 µM", "time": "72 h", "measurement": "viability", "value": "159%"}
{"SMILES": "Oc1cccc(-c2nc(N3CCOCC3)c3oc4ncccc4c3n2)c1", "cell line": "HCT-116", "technique": "CCK-8", "tested at": "1 µM", "measurement": "inhibition", "value": "12.5%"}
{"SMILES": "O=C(Nc1ccc(-c2cn(Cc3ccc(Br)cc3)nn2)cc1)Nc1ccccc1Br", "cell line": "PC-9", "technique": "CCK-8", "tested at": "20 µM", "time": "72 h", "measurement": "viability", "value": "85%"}
{"SMILES": "CCCCCCCCCCCCCCCCCCOc1ccccc1CC(=O)OCC[N+]1(C)CCCCC1", "cell line": "EKVX", "technique": "SRB", "tested at": "10 µM", "measurement": "inhibition", "value": "36.9%"}
{"SMILES": "COc1ccc(NC(=O)NCc2cn(Cc3ccc(Cl)cc3)nn2)cc1", "cell line": "PC-9", "technique": "CCK-8", "tested at": "50 µM", "time": "72 h", "measurement": "viability", "value": "104%"}
{"SMILES": "C=C(NC(=O)C(=C)NC(=O)c1csc(C2=N[C@@H]3c4csc(n4)[C@H]4NC(=O)c5csc(n5)[C@H]([C@](C)(O)[C@@H](C)O)NC(=O)[C@H]5CSC(=N5)/C(=C/C)NC(=O)[C@H]([C@@H](C)O)NC(=O)c5csc(n5)[C@]3(CC2)NC(=O)[C@H](C)NC(=O)C(=C)NC(=O)[C@H](C)NC(=O)[C@H]([C@@H](C)CC)N[C@@H]2C=Cc3c([C@H](C)O)cc(nc3[C@H]2O)C(=O)O[C@@H]4C)n1)C(N)=O", "cell line": "SK-OV-3", "measurement": "EC50", "value": "2.5 µM"}
{"SMILES": "CCCCCCCCCCCCCCCCCCOc1ccc(CC(=O)OCCC[N+](C)(C)C)cc1", "cell line": "EKVX", "technique": "SRB", "tested at": "10 µM", "measurement": "inhibition", "value": "3.92%"}
{"SMILES": "O=C(Nc1ccccc1/N=c1\\cc(-c2ccc3c(c2)OCO3)oc2ccccc12)N1CCOCC1", "cell line": "HCT-116", "technique": "CCK-8", "tested at": "1 µM", "measurement": "inhibition", "value": "11.2%"}
{"SMILES": "CC(=O)Nc1nc2cc(-c3ccc4ncn(Cc5ccccc5)c(=O)c4c3)ccc2s1", "cell line": "PC-9", "technique": "MTT", "time": "72 h", "measurement": "IC50", "value": "> 20 µM"}
{"SMILES": "Cc1nc(Nc2ncc(C(=O)Nc3c(C)cccc3Cl)s2)cc(N2CC[C@H](O)C2)n1", "cell line": "WSUDLCL2", "technique": "ATP luminescence", "tested at": "10 µM", "time": "72 h", "measurement": "inhibition", "value": "13%"}
{"SMILES": "O=C(Nc1ccc(Cl)cc1)Nc1ccc(-c2cn(Cc3cccc(Cl)c3)nn2)cc1", "cell line": "PC-9", "technique": "CCK-8", "tested at": "20 µM", "time": "72 h", "measurement": "viability", "value": "72.1%"}
{"SMILES": "CCCCCCCCCCCCCCCCCCOc1cccc(CC(=O)OCC[N+]2(C)CCCCC2)c1", "cell line": "EKVX", "technique": "SRB", "tested at": "10 µM", "measurement": "inhibition", "value": "3.05%"}
{"SMILES": "COc1ccc(NC(=O)Nc2ccc(-c3cn(Cc4cccc(Cl)c4)nn3)cc2)cc1", "cell line": "PC-9", "technique": "CCK-8", "tested at": "20 µM", "time": "72 h", "measurement": "viability", "value": "98.2%"}
{"SMILES": "COc1cccc(NC(=O)Nc2nc3cc(-c4ccc5ncn(Cc6ccccc6)c(=O)c5c4)ccc3s2)c1", "cell line": "PC-9", "technique": "MTT", "time": "72 h", "measurement": "IC50", "value": "> 20 µM"}
